Assay results from different studies.
Lines come from different studies, so protocols differ. pEC50, pIC50, pKd: −log10 of the molar value.
Mc1r: Melanocyte-stimulating hormone receptor (Mc1r, Mus musculus, UniProt Q01727)
PSMB8: Proteasome subunit beta type-8 (PSMB8, Homo sapiens, UniProt P28062)

| Structure (SMILES) | target | observed | action | method | setting | quantity | result |
| --- | --- | --- | --- | --- | --- | --- | --- |
| C[C@@H]1NC(=O)[C@H](CCCNC(=N)N)NC(=O)[C@H](Cc2ccccc2)NC(=O)[C@H](Cc2ccccc2)NC(=O)[C@H](CCCNC(=N)N)NC(=O)[C@@H]2CCCN2C(=O)[C@H]2CCCN2C(=O)[C@H](Cc2ccccc2)NC1=O | Mc1r | reporter gene | agonist |  |  | pEC50 | < 4.00 |
| Cc1ncc(C(=O)N[C@@H](CC(C)C)C(=O)N[C@@H](CC2CCCC3CCCCC32)C(=O)N[C@H](/C=C/S(C)(=O)=O)Cc2ccc(CN)cc2)s1 (stereo partly drawn) | PSMB8 | enzyme activity | inhibitor |  | lysate | pIC50 | < 5.00 |
| CSCC[C@H](NC(=O)[C@@H](NC(=O)[C@@H](N)Cc1ccc(O)cc1)C(C)C)C(=O)NCC(=O)N[C@@H](Cc1c[nH]cn1)C(=O)N[C@@H](Cc1ccccc1)C(=O)N[C@@H](CCCNC(=N)N)C(=O)N[C@@H](Cc1c[nH]c2ccccc12)C(=O)O | Mc1r | reporter gene | agonist |  |  | pEC50 | 5.54 |
| Cc1ncc(C(=O)N[C@@H](CC2CCCCC2)C(=O)N[C@@H](CC2CCCCC2)C(=O)N[C@H](/C=C/S(C)(=O)=O)Cc2ccc(CN)cc2)s1 | PSMB8 | enzyme activity | inhibitor |  | lysate | pIC50 | < 5.00 |
| CC1=C(/C=C/C(C)=C/C=C/C(C)=C/C=O)C(C)(C)CCC1 | Cellular retinoic acid-binding protein 2 (CRABP2, Homo sapiens, UniProt P29373, R133K/Y135F) | binding |  | fluorescence |  | pKd | 6.92 |
| CC(C)C[C@H](NC(=O)CN1CCOCC1)C(=O)N[C@@H](CC(C)C)C(=O)N[C@H](/C=C/S(C)(=O)=O)Cc1ccc(CN)cc1 | PSMB8 | enzyme activity | inhibitor |  | lysate | pIC50 | < 5.00 |
| CC[C@H](C)[C@H](NC(=O)[C@H](CO)NC(=O)[C@H](Cc1ccc(O)cc1)NC(=O)[C@H](CC(=O)O)NC(=O)[C@H](CO)NC(=O)[C@@H](NC(=O)[C@H](Cc1ccccc1)NC(=O)[C@@H](NC(=O)CNC(=O)[C@H](CCC(=O)O)NC(=O)[C@H](C)NC(=O)[C@@H](N)Cc1ccc(O)cc1)[C@@H](C)O)[C@@H](C)CC)C(=O)N[C@@H](C)C(=O)N[C@@H](CCSC)C(=O)N[C@@H](CC(=O)O)C(=O)N[C@@H](CCCCN)C(=O)N[C@H](C(=O)N[C@@H](Cc1c[nH]cn1)C(=O)N[C@@H](CCC(N)=O)C(=O)N[C@@H](CCC(N)=O)C(=O)N[C@@H](CC(=O)O)C(=O)N[C@@H](Cc1ccccc1)C(=O)N[C@H](C(=O)N[C@@H](CC(N)=O)C(=O)N[C@@H](Cc1c[nH]c2ccccc12)C(=O)N[C@@H](CC(C)C)C(=O)N[C@@H](CC(C)C)C(=O)N[C@@H](C)C(=O)N[C@@H](CCC(N)=O)C(=O)N[C@@H](CCCCN)C(=O)NCC(=O)N[C@@H](CCCCN)C(=O)N[C@@H](CCCCN)C(=O)N[C@@H](CC(N)=O)C(=O)N[C@@H](CC(=O)O)C(=O)N[C@@H](Cc1c[nH]c2ccccc12)C(=O)N[C@@H](CCCCN)C(=O)N[C@@H](Cc1c[nH]cn1)C(=O)N[C@@H](CC(N)=O)C(=O)N[C@H](C(=O)N[C@H](C(=O)N[C@@H](CCC(N)=O)C(=O)O)[C@@H](C)O)[C@@H](C)CC)C(C)C)[C@@H](C)CC | Glucagon receptor (GCGR, Homo sapiens, UniProt P47871) | reporter gene | agonist | luciferase |  | pEC50 | 6.30 |
| N=C(N)NCCC[C@H](NC(=O)[C@H](CC(=O)O)NC(=O)[C@@H](N)Cc1c[nH]c2ccccc12)C(=O)N[C@@H](Cc1ccccc1)C(=O)NCC(=O)O | Mc1r | reporter gene | agonist |  |  | pEC50 | < 4.00 |
| CN1CCN(c2ccc(Nc3ncc4cc(C#N)c(=O)n(C5CCCC5)c4n3)cc2)CC1 | Ephrin type-A receptor 1 (EPHA1, Homo sapiens, UniProt P21709) | enzyme activity | inhibitor |  |  | pIC50 | 7.24 |
